Results taken from ChEMBL document CHEMBL2046273, “3-Hydroxy-1H-quinazoline-2,4-dione derivatives as new antagonists at ionotropic glutamate receptors: molecular modeling and pharmacological studies” (Eur J Med Chem, 2012).
The source made the active and inactive calls. The calls are words filed in the database; no cut-off is given here.

Tests used:
[1] = Displacement of [3H]kainate from high affinity kainate receptor in rat cortical membrane; assay type: cell membranes
[2] = Displacement of [3H]AMPA from AMPA receptor in rat cortical synaptical membrane; assay type: cell membranes
Glutamate NMDA receptor = assay: Displacement of [3H]glycine from NMDA receptor in rat cortical synaptical membrane; assay type: cell membranes
[3] = Antagonist activity at NMDA receptor in mouse cortical wedge assessed as inhibition of NMDA-induced membrane depolarization by electrophysiological assay; assay type: functional
Rattus norvegicus [4] = species on record: Rattus norvegicus; assay: Displacement of [3H]AMPA from AMPA receptor in rat cortical synaptical membrane at 100 uM; assay type: cell membranes
Outline: (§1)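 Rat cortical membranes, test compound at 100 µM single concentration. Diluted in buffer from a 1 mM stock in 50% DMSO. Result given as percent inhibition of specific radioligand binding. Determinations were done in triplicate, 3–4 separate experiments.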

[5] = Antagonist activity at AMPA receptor in mouse cortical wedge assessed as inhibition of S-AMPA-induced membrane depolarization by electrophysiological assay; assay type: functional
Rattus norvegicus [6] = species on record: Rattus norvegicus; assay: Displacement of [3H]kainate from kainate receptor in rat cortical membrane at 100 uM; assay type: cell membranes; outline: as §1
Hippocampus [7] = assay: Neuroprotective activity in Wistar rat acute hippocampal CA1 region assessed as protection from oxygen glucose deprivation-induced anoxia depolarization at 1 uM administered 15 mins before and during 7 mins oxygen-deprivation challenge; assay type: functional, tissue-based
Outline: (§2)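 Acute rat hippocampal slices superfused with aCSF, compound in DMSO (final under 0.001%). Applied 15 min before and during 7-min OGD. Anoxic depolarization recorded in CA1 as negative DC voltage shift, with loss of fepsp followed on reperfusion with oxygenated glucose-containing aCSF. n = 3 (1 µM) or 6 (5 µM).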

[8] = Antagonist activity at kainate receptor in Wistar rat acute hippocampal CA1 region slices assessed as reduction in field excitatory postsynaptic potential amplitude at basal conditions at 5 uM by electrophysiological analysis; assay type: functional; settings: Hippocampus
Hippocampus [9] = assay: Neuroprotective activity in Wistar rat hippocampal CA1 region assessed as change in field excitatory postsynaptic potential at basal conditions at 1 to 5 uM by electrophysiological analysis; assay type: functional, tissue-based
Hippocampus [10] = assay: Neuroprotective activity in Wistar rat acute hippocampal CA1 region slices assessed as protection from oxygen glucose deprivation-induced anoxic depolarization at 5 uM administered 15 mins before and during 7 mins oxygen glucose deprivation challenge; assay type: functional; outline: as §2
[11] = Antagonist activity at kainate receptor in Wistar rat acute hippocampal CA1 region slices assessed as reduction in field excitatory postsynaptic potential amplitude at basal conditions at 1 uM by electrophysiological analysis; assay type: functional; settings: Hippocampus
[12] = Antagonist activity at kainate receptor in Wistar rat acute hippocampal CA1 region slices assessed as reduction of kainate-induced field excitatory postsynaptic potential suppression at 1 uM by electrophysiological analysis relative to untreated pre-drug level (reference value: 52.1 +/- 15.3%); assay type: functional, Hippocampus; set-up: scale not given: the % may be the effect or the level left
[13] = (§3) Neuroprotective activity in organotypic Wistar rat hippocampal CA1 region slices assessed as protection from oxygen-deprivation-induced neuronal damage at 30 uM dosed during 30 mins insult and subsequent 24 hrs recovery period by propidium iodide staining-based fluorescence analysis (reference value: 57 +/- 8%); assay type: functional
[14] = target: Glutamate NMDA receptor (Rattus norvegicus) (UniProt P35439+Q00959+Q00960+Q00961+Q62645+Q8VHN2+Q9R1M7); assay: Displacement of [3H]glycine from NMDA receptor in rat cortical synaptical membrane at 100 uM; assay type: cell membranes; outline: as §1
Mus musculus [15] = species on record: Mus musculus; assay: Antagonist activity at NMDA receptor in mouse cortical wedge assessed as inhibition of NMDA-induced membrane depolarization at 10 uM by electrophysiological assay; assay type: functional
Outline: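 Mouse cortical wedge preparation; antagonism measured as inhibition of depolarization evoked by NMDA, with test compound at 10 µM.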

[16] = as §3, with “at 1” for “at 30”; assay type: functional
Mus musculus [17] = assay: Anticonvulsant activity in Swiss albino mouse assessed as protection from PTZ-induced seizures at 30 mg/kg, po administered 30 mins before PTZ challenge measured after 30 mins; assay type: functional
Outline: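 Male Swiss albino mice (23–30 g), housed 15 per cage, 23 ± 1 °C, 12 h light/dark. Test drug dispersed in 1% sodium carboxymethylcellulose and given orally in 10 ml/kg. PTZ given 90 mg/kg s.c. 30 min later. Clonic generalized convulsions scored over 30 min, expressed as % protection.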

| SMILES | IC50 [1] [µM] | Ki [2] [nM] | Ki (Glutamate NMDA receptor) [nM] | IC50 [5] [nM] | Imax [14] [%] | also measured |
| --- | --- | --- | --- | --- | --- | --- |
| O=c1[nH]c2cc(C(F)(F)F)ccc2c(=O)n1O | 37.6 | 4800 | 850 |  |  |  |
| O=C(O)c1cc(O)c2c(Cl)cc(Cl)cc2n1 |  |  | 80 | 52000 |  | IC50 [3]: 4.7 µM; Imax (Rattus norvegicus [4]): 5%; Imax (Rattus norvegicus [6]): 8% |
| O=C(O)c1ccccc1C(=O)Nc1cc2c(=O)n(O)c(=O)[nH]c2cc1Cl |  |  |  |  |  | Activity (Hippocampus [7]): inactive; inhibition at 5 µM [8]: 39.6%; Activity (Hippocampus [9]): Active; Activity (Hippocampus [10]): 92.2%; inhibition at 1 µM [11]: 19.2%; Activity [12]: 85.8% |
| O=C(O)c1ccn(-c2cc3c(=O)n(O)c(=O)[nH]c3cc2C(F)(F)F)c1 | 17.3 | 460 | 5100 | 2900 |  | IC50 [3]: > 50 µM |
| NS(=O)(=O)c1cccc2c1c([N+](=O)[O-])cc1nc(O)c(O)nc12 [NBQX] | 7 | 70 |  | 200 | 3 | Activity [13]: 20%; inhibition (Mus musculus [15]): inactive |
| Nc1cc2c(=O)n(O)c(=O)[nH]c2cc1C(F)(F)F | 32 | 6100 | 6100 |  |  |  |
| O=c1[nH]c2cc(C(F)(F)F)c([N+](=O)[O-])cc2c(=O)n1O | 7 | 260 | 1300 |  |  |  |

Further lines, with some results ahead:

| IC50 [1] [µM] | Ki [2] [nM] | Ki (Glutamate NMDA receptor) [nM] | IC50 [5] [nM] | Imax [14] [%] | SMILES | also measured |
| --- | --- | --- | --- | --- | --- | --- |
| 19.1 | 1300 | 1100 |  |  | O=c1[nH]c2cc(Cl)c([N+](=O)[O-])cc2c(=O)n1O |  |
| 25 |  |  |  | 10 | O=C(O)c1ccccc1C(=O)Nc1cc2c(=O)n(O)c(=O)[nH]c2cc1C(F)(F)F | Imax (Rattus norvegicus [4]): 8% |
| 4.2 | 720 | 800 | 1500 |  | O=Cc1ccn(-c2cc3c(=O)n(O)c(=O)[nH]c3cc2C(F)(F)F)c1 | IC50 [3]: 7 µM |
|  | 20000 |  |  | 21 | COn1c(=O)[nH]c2cc(C(F)(F)F)c(-n3cnnc3)cc2c1=O | Imax (Rattus norvegicus [6]): 0% |
|  |  | 6500 |  |  | O=c1[nH]c2cc(C(F)(F)F)c(-n3cnnc3)cc2c(=O)n1O | Activity [16]: 29%; Activity (Mus musculus [17]): 65.5% |
|  | 126000 |  |  | 32 | O=c1[nH]c2cc(C(F)(F)F)c(-n3cccc3)cc2c(=O)n1O | Imax (Rattus norvegicus [6]): 10% |
